Source: PubChem BioAssay
HCV core dimer: HCV core protein dimerization inhibition; TR-FRET GST/Flag-core106 dimerization, 1536-well; inhibition, % at 5 µM; 0.33% of 300,000 active;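 active means inhibition above the mean of all tested compounds plus 3 SD, set per screening campaign, cut at about 45% in these data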
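Material: GST/Flag-tagged HCV core106 proteins. Incubation: 4 h, 22.5 °C incubation. Read-out basis: inhibition (%) from 671 over 617 nm ratio. Measured by: TR-FRET, excitation 340 nm, emission 617 and 671 nm.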
rCAG RNA binder: binds r(CAG) RNA repeats; r(CAG) RNA repeat, TO-PRO-1 dye displacement fluorescence; inhibition, % at 3 µM; 1.3% of 370,000 active; AID 651821;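 active means inhibition above the plate cutoff, the mean of all test compounds on that plate plus 3 SD, cut at about 35% in these data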;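 further: 0% = DMSO alone and 100% = 100 µM mitoxantrone as full dye displacement; higher means more dye released from RNA so lower well fluorescence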
TAAR1 agonist: agonists of human TAAR1; Q96RJ0; 0.99% of 360,000 active; CHO RD-HGA16 TAAR1, Fluo-8 calcium fluorescence; vehicle wells 0%, saturating PEA agonist 100%; activation, % at 3 µM;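 active means activation above the mean activation of all test compounds in the run plus 3 SD, cut at about 38% in these data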
Target sequence (Q96RJ0 whole entry, looked up): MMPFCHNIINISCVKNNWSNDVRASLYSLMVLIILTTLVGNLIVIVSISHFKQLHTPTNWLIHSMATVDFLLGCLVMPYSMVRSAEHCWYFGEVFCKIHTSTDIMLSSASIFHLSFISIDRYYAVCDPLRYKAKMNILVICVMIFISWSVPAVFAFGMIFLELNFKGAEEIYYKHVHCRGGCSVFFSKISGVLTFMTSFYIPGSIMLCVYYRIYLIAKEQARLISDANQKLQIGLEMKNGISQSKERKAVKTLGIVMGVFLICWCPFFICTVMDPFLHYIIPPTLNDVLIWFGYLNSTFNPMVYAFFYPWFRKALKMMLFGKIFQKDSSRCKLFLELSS
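test system = CHO RD-HGA16 cells carrying human TAAR1 plus Gα16 | schedule = 17-24 h seeding, 75 min 37 °C dye, 30 min RT | compound dosing = 3 µM single concentration | control set = DMSO and PEA EC100 | replicates = n 1 | signal = Fluo-8 fluorescence, 5 s baseline then 140 s kinetic read | measure = percent activation vs PEA EC100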
NS3 helicase inh: inhibitors of Hepatitis C virus NS3 helicase; NS3 helicase DNA unwinding, Cy5 molecular beacon fluorescence; inhibition, % at 10.9 µM; 0.56% of 290,000 active;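 active means inhibition above the mean of all tested compounds plus 3 SD, set per campaign, cut at about 35% in these data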;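 further: 0% = DMSO wells and 100% = thioflavine S control wells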
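Control set: DMSO versus 110 µM thioflavine S; Material: NS3 helicase fragment of HCV; Measured by: Cy5 fluorescence at 0 and 60 min, beacon hairpin quenching; Read-out basis: percent inhibition from t60/t0 fluorescence ratio; Times: reaction time 60 min, 25 °C; Repeats: single replicate; Compound dosing: single dose, 10.9 µM nominal final, DMSO 0.8% final.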
TAAR1 antagonist: antagonists of human TAAR1. inhibition, % at 3 µM. Q96RJ0. CHO RD-HGA16 TAAR1, Fluo-8 calcium fluorescence, antagonist. 1.5% of 360,000 active. AID 624466;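 active means inhibition above a per-plate cutoff, the mean inhibition of test compounds on that plate plus 3 SD, cut at about 49% in these data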;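 further: 0% = DMSO plus EC80 beta-PEA response and 100% = DMSO alone without agonist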
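Assay system: RD-HGA16 CHO cells with stable hTAAR1 and Gα16 / Reagent: EC80 β-phenethylamine stimulus / Doses: 3 µM, single point / Timing: dye loading 75 min at 37 °C, then 30 min room temperature / Measured by: Fluo-8 intracellular calcium dye fluorescence, real-time kinetic reads / Controls: vehicle wells and EC80 agonist wells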
rCAG binder conf: r(CAG) RNA repeat binding, confirmation; inhibition, % at 3 µM; TO-PRO-1 dye displacement fluorescence; 70% of 4,300 active; shares compounds with rCAG RNA binder;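 active means inhibition above a per-plate cutoff, the mean inhibition of sample wells plus 3 SD, cut at about 35% in these data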;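 further: loss of TO-PRO-1 fluorescence as compound displaces dye from 1x1 AA loop RNA; 0% = DMSO only wells and 100% = 100 µM mitoxantrone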
dCAG dye counter: counter-screen for rCAG RNA binders: DNA CAG dye complex inhibitors. AID 652068. d(CAG) DNA oligo TO-PRO-1 dye displacement, fluorescence. shares compounds with rCAG RNA binder. inhibition, % at 3 µM. 94% of 4,300 active;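 active means inhibition above its plate's cutoff, the mean test-well inhibition plus 3 SD, cut at about 4.8% in these data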;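 further: 0% = DNA dye mix with DMSO and 100% = 100 µM mitoxantrone; hits displace the dye from DNA and so lower well fluorescence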
dCAG dye DR: counter-screen for rCAG binders: inhibitors of DNA CAG TO-PRO-1 complex; DNA CAG/GTC duplex TO-PRO-1 dye displacement fluorescence; IC50, µM; 20% of 250 active; shares compounds with rCAG RNA binder; in the data active means IC50 below about 10 µM
* = called active by the depositor; i = inactive; . = not tested or not shown. Only some compounds are listed: those with a hit (about 3.7% of all), similar ones and a draw of the others.

SMILES	HCV core dimer	rCAG RNA binder	TAAR1 agonist	NS3 helicase inh	TAAR1 antagonist	rCAG binder conf	dCAG dye counter	others
COc1cccc(/C=C(/C#N)c2ccc(Cl)cc2)c1OCc1cccc(C(=O)O)c1	18	42*	1	10	-1	69*	29*
COc1cc(/C=C2\S/C(=N/S(=O)(=O)Cc3ccccc3)NC2=O)c([N+](=O)[O-])cc1OC	-4	78*	-1	24	-31	71*	33*
CCOC(=O)[C@@H]1c2[nH]c3ccccc3c2C[C@@]2(C(=O)OC)C=CCN12	.	9	.	.	.	.	.
COc1ccc(NC2=C(Cl)C(=O)N(CCc3ccccc3)C2=O)c(OC)c1	5	1	-1	4	4	.	.
Cc1cccc2sc(NNC(=O)c3ccc(S(=O)(=O)N4CC(C)CC(C)C4)cc3)nc12 (stereo not drawn)	26	66*	2	1	14	63*	30*
N=C1S/C(=C\c2ccc(-c3ccccc3C(=O)O)o2)C(=O)N1c1ccc2c(c1)OCO2	.	42*	1	19	6	30	10*
C=CCN=C1NC(c2ccc(Cl)cc2)C(C(=O)OC)=C(C)N1Cc1ccccc1C(F)(F)F (stereo not drawn)	.	4	6	.	-15	.	.
COc1ccccc1CNc1nc(NCc2ccc(NC(C)=O)cc2)c2sccc2n1	.	4	5	.	13	.	.
Cc1nc(NS(=O)(=O)c2ccc(Cl)s2)c2c3c(sc2n1)CCCC3	10	78*	2	-15	-5	55*	19*
CN(c1ccc(O)cc1)c1nc(O)c(C2=c3ccccc3=NC2=O)s1	-4	49*	-2	.	-26	18	9.2*
COc1cccc(-c2csc(NC(=O)Nc3ccccc3)n2)c1	-6	54*	9	7	35	29	25*
S=C(Nc1cccc(Cl)c1)OC1CCC12CCC(c1ccccc1)CC2 (stereo not drawn)	.	6	.	.	.	.	.
COc1ccc2[nH]c(C)c(-c3csc(N)n3)c2c1	-33	37*	7	-4	-5	15	11*
O=C(Nc1ccc(C(=O)O)cc1)/C(=C\c1ccco1)NC(=O)c1ccccc1Cl	-6	43*	2	36	-8	6	2
Cc1nc(S/C(=C/c2ccc(-c3cc(Cl)ccc3C)o2)C(=O)O)n[nH]1	-2	51*	-3	24	-1	81*	44*
CCOC(=O)c1sc(NC(=O)Cc2ccc(F)cc2)nc1C	1	-1	1	-12	-10	.	.
Cc1[nH]n(-c2ccccc2)c(=O)c1C(c1cccc([N+](=O)[O-])c1)c1c(C)[nH]n(-c2ccccc2)c1=O	4	68*	14	5	46	50*	20*
Cc1ccc(C)c(S(=O)(=O)C(C#N)c2nc3ccccc3nc2N2CCCC2)c1 (stereo not drawn)	10	0	1	6	16	.	.
N#C/C(=C\c1ccc(-c2ccc(F)cc2)o1)C(=O)Nc1nc(-c2cccs2)cs1	44	36*	0	31	-9	22	11*
COC(=O)[C@]12C[C@H](CC(=O)NCc3ccc(OC)c(OC)c3)C(=O)N(CCc3ccc(OC)c(OC)c3)C1=C[C@H](C(C)(C)C)O[C@@H]2C	.	3	2	.	13	.	.
Cc1c(CC(=O)O)c(=O)oc2cc(OCc3ccc(Cl)cc3)ccc12	4	38*	3	-4	3	33	6.9*
CCNC(=O)N1CCN(c2ccc(N3CCN(Cc4ccccc4)[C@H](C)C3)c(C)c2)[C@@H](C)C1	.	2	0	.	-8	.	.
O=C(NCc1ccccc1)Nc1ccccc1C(=O)N1CCCC1	.	-1	.	.	.	.	.
